Measured values pooled from the literature.
In brackets after ≈: the same amount, converted by molar mass.

CNCC(=O)O gave an activity vs control of 98% (Cryptosporidium parvum; parasite growth, imaging; HCT-8; 1 mM, 24 h, intracellular).
O=C(O)CN1C(=O)/C(=C/c2ccc(-c3ccc(N(c4ccccc4)c4ccccc4)cc3)c3ccccc23)NC1=S gave an MBC of over 1000 µg/mL (Streptococcus pneumoniae; microbial killing, broth dilution; ATCC49619).
The EC90 of Cc1cccc2cc[nH]c12 is reported as 1120 µM (Cryptosporidium parvum; parasite growth; HCT-8; 24 h, intracellular).
N#CC(=Cc1ccccc1O)C1=NC(=O)C(=Cc2cn(-c3ccccc3)nc2-c2ccccc2)S1 gave an MBC of 0.5 µg/mL (≈ 1.05 µM) (Klebsiella pneumoniae; microbial killing, broth dilution).
NCCCCCN has an activity vs control of 96.3% (Cryptosporidium parvum; parasite growth, imaging; HCT-8; 1 mM, 24 h, intracellular).
O=S(=O)(Oc1cccc2cccnc12)c1cccs1 has an IC50 of 443 µg/mL (≈ 1520 µM) (Klebsiella pneumoniae; microbial growth, broth dilution; ATCC700603).
With CCOC(=O)c1c(N)csc1-c1cn(-c2ccccc2)nc1-c1ccc(C)cc1 the MBC was 0.25 µg/mL (≈ 0.62 µM) (Klebsiella pneumoniae; microbial killing, broth dilution).
With COc1cccc2cc[nH]c12 the EC90 was 682 µM (Cryptosporidium parvum; parasite growth; HCT-8; 24 h, intracellular).
With O=C(O)CN1C(=O)/C(=C/c2ccc(-c3ccc(N(c4ccccc4)c4ccccc4)cc3)c3ccccc23)SC1=S the MIC was 1000 µg/mL (≈ 1750 µM) (Streptococcus pneumoniae; microbial growth, broth dilution; ATCC49619).
CCOC(=O)c1c(N)csc1-c1cn(-c2ccccc2)nc1-c1ccccc1 has an inhibition zone of 22 mm (Klebsiella pneumoniae; microbial growth, well diffusion; 100000 µg/mL).
O=C(O)c1ccc(-n2cc(COC3=CC(=O)c4ccccc4C3=O)nn2)cc1 has an IC50 of 267 µg/mL (≈ 712 µM) (Klebsiella pneumoniae; microbial growth, broth dilution; ATCC700603).
The EC90 of Cc1cccc2[nH]ccc12 is reported as 552 µM (Cryptosporidium parvum; parasite growth; HCT-8; 24 h, intracellular).
The IC50 of Cc1ccc(-n2cc(COC3=CC(=O)c4ccccc4C3=O)nn2)cc1 is reported as 220 µg/mL (≈ 638 µM) (Klebsiella pneumoniae; microbial growth, broth dilution; ATCC700603).
With Cc1ccc(-c2nn(-c3ccccc3)cc2C=c2sc(=CC#N)[nH]c2=O)cc1 the inhibition zone was 16 mm (Klebsiella pneumoniae; microbial growth, well diffusion; 100000 µg/mL).
Cc1ccc(C(C)C)cc1OCc1cn(-c2ccc([N+](=O)[O-])cc2)nn1 gave an IC50 of 122 µg/mL (≈ 346 µM) (Klebsiella pneumoniae; microbial growth, broth dilution; ATCC700603).
Cc1c(CN(C)C(=O)/C=C/c2cnc3c(c2)CC(CCN)C(=O)N3)oc2ccccc12.Cl (centres unmarked) gave an MIC of 16 µg/mL (Klebsiella pneumoniae; microbial growth, broth dilution; BAA2342).
O=C(O)CCc1ccc(O)cc1 has an activity vs control of 90.5% (Cryptosporidium parvum; parasite growth, imaging; HCT-8; 1 mM, 24 h, intracellular).
CC(C)(NC(=O)c1cc2c(Cl)cc(Cl)cc2[nH]1)c1cn(Cc2ccc(Cl)c(Cl)c2)nn1 has an inhibition of over 60% (Cryptosporidium parvum; parasite growth, imaging; HCT-8; 11 µM, 72 h, intracellular).
The IC50 of Cc1ccc(-n2cc(COc3cc(C(C)C)ccc3C)nn2)cc1 is reported as 246 µg/mL (≈ 766 µM) (Klebsiella pneumoniae; microbial growth, broth dilution; ATCC700603).
For Cc1cccc(C(=O)O)c1, the activity vs control was 96.8% (Cryptosporidium parvum; parasite growth, imaging; HCT-8; 1 mM, 24 h, intracellular).
With O=C(O)CN1C(=O)/C(=C/c2c3ccccc3c(-c3ccc(N(c4ccccc4)c4ccccc4)cc3)c3ccccc23)SC1=S the MIC was over 1000 µg/mL (Streptococcus pneumoniae; microbial growth, broth dilution; ATCC49619).
N#Cc1ccc2[nH]ccc2c1 has an EC90 of 1040 µM (Cryptosporidium parvum; parasite growth; HCT-8; 24 h, intracellular).
The IC50 of COc1ccc(-n2cc(COc3cc(C(C)C)ccc3C)nn2)cc1 is reported as 483 µg/mL (≈ 1430 µM) (Klebsiella pneumoniae; microbial growth, broth dilution; ATCC700603).
With CN[C@H](CC(C)C)C(=O)N[C@H]1C(=O)N[C@@H](CC(N)=O)C(=O)N[C@H]2C(=O)N[C@H]3C(=O)N[C@H](C(=O)N[C@H](C(=O)O)c4cc(O)cc(O)c4-c4cc3ccc4O)[C@H](O)c3ccc(c(Cl)c3)Oc3cc2cc(c3O[C@@H]2O[C@H](CO)[C@@H](O)[C@H](O)[C@H]2O[C@H]2C[C@](C)(N)[C@H](O)[C@H](C)O2)Oc2ccc(cc2Cl)[C@H]1O the MIC was 0.24 µg/mL (≈ 0.166 µM) (Streptococcus pneumoniae; microbial growth, broth dilution; ATCC49619).
The IC50 of COc1ccc(-n2cc(COc3cccc4cccnc34)nn2)cc1 is reported as 336 µg/mL (≈ 1010 µM) (Klebsiella pneumoniae; microbial growth, broth dilution; ATCC700603).
The MBC of O=C1NC(=S)N/C1=C\c1c2ccccc2c(-c2ccc(N(c3ccccc3)c3ccccc3)cc2)c2ccccc12 is reported as over 1000 µg/mL (Streptococcus pneumoniae; microbial killing, broth dilution; ATCC49619).
